ChEMBL document CHEMBL4819118, “Rational modification, synthesis and biological evaluation of N-substituted phthalazinone derivatives designed to target interleukine-15 protein” (Bioorg Med Chem, 2021)

Experiments:
Interleukin-15 [1] = target: T1, Interleukin-15 (Homo sapiens, UniProt P40933); assay: Inhibition of IL-15-induced STAT5 phosphorylation in human NK92 cells incubated for 30 mins followed by IL-15 stimulation and measured after 1 hr by alphascreen assay
Interleukin-2 = Interleukin-2 (Homo sapiens, UniProt P60568); assay: Inhibition of IL2-induced STAT5 phosphorylation in human NK92 cells incubated for 30 mins followed by IL-2 stimulation and measured after 1 hr by alphascreen assay
Sequence of Interleukin-2 (P60568 whole entry): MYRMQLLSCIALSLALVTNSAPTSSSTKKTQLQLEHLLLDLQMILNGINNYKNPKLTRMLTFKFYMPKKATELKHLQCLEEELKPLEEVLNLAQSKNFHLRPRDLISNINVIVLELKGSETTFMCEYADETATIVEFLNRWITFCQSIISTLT

Interleukin-15 [2] = target: T1, Interleukin-15; assay: Binding affinity to recombinant human IL-15 assessed as dissociation constant by SPR analysis
In short: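 IL-15 covalently immobilized on sensor chip; compounds flowed at increasing concentrations and binding monitored by surface plasmon resonance; Kd derived from direct interaction.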

T1 sequence (P40933 whole entry): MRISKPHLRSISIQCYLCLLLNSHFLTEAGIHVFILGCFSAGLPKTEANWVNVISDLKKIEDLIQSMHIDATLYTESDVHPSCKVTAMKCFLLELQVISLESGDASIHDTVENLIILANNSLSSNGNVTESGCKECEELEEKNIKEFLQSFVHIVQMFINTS

| IC50 (Interleukin-15 [1]) [µM] | IC50 (Interleukin-2) [µM] | Kd (Interleukin-15 [2]; read-out: Kd) [µM] | Kd (Interleukin-15 [2]) | SMILES |
| --- | --- | --- | --- | --- |
| 4.5 | 7.7 |  |  | Cn1c(Cc2nn(C)c(=O)c3ccccc23)nnc1SCC(=O)Nc1ccc(Cl)cc1Cl |
| 0.19 | 0.35 | 1.3 |  | Cn1c(Cc2nn(C)c(=O)c3ccccc23)nnc1SCCCCCCCC(=O)Nc1ccc(Cl)cc1Cl |
| 0.28 | 0.45 | 2.4 |  | Cn1nc(Cc2nnc(SCCCCCCCC(=O)Nc3ccc(Cl)cc3Cl)[nH]2)c2ccccc2c1=O |
| 14.9 | 21.9 | 7.8 |  | Cn1c(Cc2nn(CCC=O)c(=O)c3ccccc23)nnc1SCCCCCCCC(=O)Nc1ccc(Cl)cc1Cl |
| 20 | > 30 |  |  | Cn1c(Cc2nn(CCC=O)c(=O)c3ccccc23)nnc1SCC(=O)Nc1ccc(Cl)cc1Cl |
| > 30 | > 30 |  |  | CN(C)CCCn1nc(Cc2nnc(SCC(=O)Nc3ccc(Cl)cc3Cl)n2C)c2ccccc2c1=O |
| > 30 | > 30 |  |  | Cn1nc(Cc2nnc(SCC(=O)Nc3ccc(Cl)cc3Cl)n2CCCO)c2ccccc2c1=O |
| 0.71 | 0.96 | 5.9 |  | Cn1nc(Cc2nnc(SCCCCCCCC(=O)Nc3ccc(Cl)cc3Cl)n2CCC=O)c2ccccc2c1=O |
| > 30 | > 30 | 3.9 |  | Cn1c(Cc2nn(CCCO)c(=O)c3ccccc23)nnc1SCCCCCCCC(=O)Nc1ccc(Cl)cc1Cl |
| > 30 | > 30 |  |  | Cn1c(Cc2nn(CCC(=O)O)c(=O)c3ccccc23)nnc1SCC(=O)Nc1ccc(Cl)cc1Cl |
| > 30 | > 30 |  |  | Cn1nc(Cc2nnc(SCC(=O)Nc3ccc(Cl)cc3Cl)n2CCC(=O)O)c2ccccc2c1=O |
| 0.05 | 0.08 | 3.5 |  | Cn1c(Cc2nn(C)c(=O)c3ccccc23)nnc1SCCCCCCCC(=O)Nc1ccc(C(=O)c2ccccc2)cc1 |
| > 30 | > 30 |  |  | Cn1nc(Cc2nnc(SCCCCCCCC(=O)Nc3ccc(Cl)cc3Cl)n2CCCO)c2ccccc2c1=O |
| 20 | > 30 |  | Not Active | Cn1c(Cc2n[nH]c(=O)c3ccccc23)nnc1SCCCCCCCC(=O)Nc1ccc(Cl)cc1Cl |
| > 30 | > 30 |  |  | CN(C)CCCn1nc(Cc2nnc(SCCCCCCCC(=O)Nc3ccc(Cl)cc3Cl)n2C)c2ccccc2c1=O |
| > 30 | > 30 |  |  | Cn1c(Cc2nn(CCCO[Si](C)(C)C(C)(C)C)c(=O)c3ccccc23)nnc1SCCCCCCCC(=O)Nc1ccc(Cl)cc1Cl |
| 4.2 | 8.6 |  |  | Cn1nc(Cc2nnc(SCC(=O)Nc3ccc(Cl)cc3Cl)n2CCC=O)c2ccccc2c1=O |
| 9.5 | 14.3 |  |  | Cn1nc(Cc2nnc(SCCCCCCCC(=O)Nc3ccc(Cl)cc3Cl)n2CCC(=O)O)c2ccccc2c1=O |
| > 30 | > 30 |  |  | CCOC(CCn1c(Cc2nn(C)c(=O)c3ccccc23)nnc1SCC(=O)Nc1ccc(Cl)cc1Cl)OCC |
| > 30 | > 30 |  |  | Cn1nc(Cc2nnc(SCCCCCCCC(=O)Nc3ccc(Cl)cc3Cl)n2CCCO[Si](C)(C)C(C)(C)C)c2ccccc2c1=O |
|  | > 30 |  |  | Cn1c(Cc2nn(CCCO)c(=O)c3ccccc23)nnc1SCC(=O)Nc1ccc(Cl)cc1Cl |
| > 30 |  |  |  | Cn1c(Cc2nn(CCC(=O)O)c(=O)c3ccccc23)nnc1SCCCCCCCC(=O)Nc1ccc(Cl)cc1Cl |
|  | > 30 |  |  | Cn1c(Cc2nn(CCC3OCCO3)c(=O)c3ccccc23)nnc1SCC(=O)Nc1ccc(Cl)cc1Cl |
| > 30 | > 30 |  |  | CN(C)CCCn1c(Cc2nn(C)c(=O)c3ccccc23)nnc1SCCCCCCCC(=O)Nc1ccc(Cl)cc1Cl |
